Source: ChEMBL document CHEMBL1140405, “6-Acylamino-2-aminoquinolines as potent melanin-concentrating hormone 1 receptor antagonists. Identification, structure-activity relationship, and investigation of binding mode” (J Med Chem, 2005)
Converted amounts (≈) assume the structure as drawn. One block for each compound: values may come before it.

What was measured:
[1] = molecular target: T1, 5-hydroxytryptamine receptor 2C (Homo sapiens, UniProt P28335); test: Inhibitory concentration against human 5-hydroxytryptamine 2C receptor expressed in CHO-K1 cells using [3H]mesulergine; format: cell-based
T1 sequence (P28335 whole entry): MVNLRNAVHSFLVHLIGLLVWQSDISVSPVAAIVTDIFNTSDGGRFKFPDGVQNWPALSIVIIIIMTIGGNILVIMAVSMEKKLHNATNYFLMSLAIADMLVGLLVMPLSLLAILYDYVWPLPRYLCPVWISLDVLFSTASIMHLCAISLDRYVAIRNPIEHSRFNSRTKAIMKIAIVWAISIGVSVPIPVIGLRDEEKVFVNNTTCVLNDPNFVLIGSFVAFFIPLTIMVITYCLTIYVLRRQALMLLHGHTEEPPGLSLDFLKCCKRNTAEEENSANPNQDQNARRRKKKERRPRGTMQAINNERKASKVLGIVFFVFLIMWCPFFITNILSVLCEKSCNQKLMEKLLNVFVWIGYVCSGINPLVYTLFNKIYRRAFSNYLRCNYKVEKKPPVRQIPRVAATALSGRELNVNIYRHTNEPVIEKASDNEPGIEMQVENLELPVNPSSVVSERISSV
Summary of the method: (§1)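 SPA competition binding on purchased membranes from CHO-K1 cells expressing h5-HT2c (4 μg/well), with YSi-WGA beads (0.4 mg/well) and [3H]mesulergine tracer, across various test-compound concentrations. Buffer is 50 mM Tris pH 7.7, 50 mM MgCl2 and 0.1% pargyline. Nonspecific binding uses 1 μM cold mesulergine. IC50 is taken by nonlinear regression.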

[2] = molecular target: Melanin-concentrating hormone receptor 2 (Homo sapiens, UniProt Q969V1); test: Displacement of 30 pM [125I]-MCH from human MCH2R expressed in CHO-K1 in whole-cell binding assay
Sequence of Melanin-concentrating hormone receptor 2 (Q969V1 whole entry): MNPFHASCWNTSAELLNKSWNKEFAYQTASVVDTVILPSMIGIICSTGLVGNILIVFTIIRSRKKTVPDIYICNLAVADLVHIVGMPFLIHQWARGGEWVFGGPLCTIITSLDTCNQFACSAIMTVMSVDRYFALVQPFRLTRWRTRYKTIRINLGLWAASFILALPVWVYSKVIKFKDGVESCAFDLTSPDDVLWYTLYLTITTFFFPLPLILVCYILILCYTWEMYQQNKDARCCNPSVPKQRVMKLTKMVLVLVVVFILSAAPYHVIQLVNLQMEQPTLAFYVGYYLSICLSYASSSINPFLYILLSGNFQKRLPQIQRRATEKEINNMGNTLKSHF

[3] = Solubility was determined by addition of 10 mM DMSO solution of test compound to PBS (pH 7) until opalescence
[4] = molecular target: Melanin-concentrating hormone receptor 1 (Homo sapiens, UniProt Q99705); test: Displacement of 150p M [125I]MCH from human MCH1R expressed in CHO-K1 cells at 10 uM; format: cell-based
Sequence of Melanin-concentrating hormone receptor 1 (Q99705 whole entry): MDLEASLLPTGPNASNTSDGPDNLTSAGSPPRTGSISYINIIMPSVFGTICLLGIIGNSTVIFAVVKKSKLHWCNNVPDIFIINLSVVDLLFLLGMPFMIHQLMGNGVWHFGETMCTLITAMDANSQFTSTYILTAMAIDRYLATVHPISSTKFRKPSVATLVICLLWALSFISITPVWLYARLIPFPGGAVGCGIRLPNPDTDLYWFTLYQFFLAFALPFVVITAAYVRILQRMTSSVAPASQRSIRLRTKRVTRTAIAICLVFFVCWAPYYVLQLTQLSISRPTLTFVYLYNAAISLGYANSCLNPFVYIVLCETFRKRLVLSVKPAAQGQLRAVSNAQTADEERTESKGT

D(1A) dopamine receptor = D(1A) dopamine receptor (Homo sapiens, UniProt P21728); test: Inhibitory concentration against dopamine receptor D1
Sequence of D(1A) dopamine receptor (P21728 whole entry): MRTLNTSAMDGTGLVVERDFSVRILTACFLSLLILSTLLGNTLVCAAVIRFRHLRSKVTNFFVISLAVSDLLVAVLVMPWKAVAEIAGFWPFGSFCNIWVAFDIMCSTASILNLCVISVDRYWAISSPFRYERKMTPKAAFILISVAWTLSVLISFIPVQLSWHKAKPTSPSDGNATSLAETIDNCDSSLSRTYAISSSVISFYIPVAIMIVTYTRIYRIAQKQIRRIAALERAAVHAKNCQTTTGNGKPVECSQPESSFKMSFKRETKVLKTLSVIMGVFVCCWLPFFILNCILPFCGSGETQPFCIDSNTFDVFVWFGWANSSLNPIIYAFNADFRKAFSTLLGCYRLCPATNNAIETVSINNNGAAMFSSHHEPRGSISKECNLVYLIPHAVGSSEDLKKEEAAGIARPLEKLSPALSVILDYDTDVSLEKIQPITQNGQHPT

[5] = molecular target: Sodium-dependent dopamine transporter (Homo sapiens, UniProt Q01959); test: Inhibitory concentration against dopamine transporter
Sequence of Sodium-dependent dopamine transporter (Q01959 whole entry): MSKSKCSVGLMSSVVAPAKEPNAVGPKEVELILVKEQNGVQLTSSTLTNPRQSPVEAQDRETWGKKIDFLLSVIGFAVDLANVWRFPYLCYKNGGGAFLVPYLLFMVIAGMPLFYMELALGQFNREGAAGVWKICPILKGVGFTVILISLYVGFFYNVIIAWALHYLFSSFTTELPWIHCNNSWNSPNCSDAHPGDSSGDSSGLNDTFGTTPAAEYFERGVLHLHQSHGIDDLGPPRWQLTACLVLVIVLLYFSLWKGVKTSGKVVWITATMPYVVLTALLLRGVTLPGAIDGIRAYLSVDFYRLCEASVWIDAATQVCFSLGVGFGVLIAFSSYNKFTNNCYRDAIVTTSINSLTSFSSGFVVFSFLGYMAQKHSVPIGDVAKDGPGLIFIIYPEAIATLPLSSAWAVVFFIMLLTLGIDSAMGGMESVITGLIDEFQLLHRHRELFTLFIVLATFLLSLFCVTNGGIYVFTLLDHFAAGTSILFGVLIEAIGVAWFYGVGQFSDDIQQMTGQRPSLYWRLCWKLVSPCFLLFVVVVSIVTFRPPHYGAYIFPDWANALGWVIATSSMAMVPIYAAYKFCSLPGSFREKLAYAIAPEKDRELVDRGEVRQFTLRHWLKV

[6] = molecular target: T2, Adrenergic receptor alpha-2 (Homo sapiens, UniProt P08913+P18825+P18089); test: Inhibitory concentration against alpha-2 adrenergic receptor; format: protein assay
T2 sequence (P08913 whole entry): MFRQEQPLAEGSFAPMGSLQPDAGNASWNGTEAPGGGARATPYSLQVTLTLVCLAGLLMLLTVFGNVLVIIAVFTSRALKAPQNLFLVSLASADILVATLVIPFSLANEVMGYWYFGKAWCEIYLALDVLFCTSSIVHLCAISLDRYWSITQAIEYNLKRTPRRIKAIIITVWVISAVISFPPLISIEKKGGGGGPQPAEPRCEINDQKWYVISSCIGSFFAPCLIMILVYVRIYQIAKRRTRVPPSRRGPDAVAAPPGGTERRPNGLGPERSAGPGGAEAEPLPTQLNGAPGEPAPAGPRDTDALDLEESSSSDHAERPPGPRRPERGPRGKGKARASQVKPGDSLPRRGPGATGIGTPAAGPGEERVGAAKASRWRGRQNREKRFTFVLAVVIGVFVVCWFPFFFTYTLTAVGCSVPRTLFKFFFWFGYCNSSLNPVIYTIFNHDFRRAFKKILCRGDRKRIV
T2 sequence (P18825 whole entry): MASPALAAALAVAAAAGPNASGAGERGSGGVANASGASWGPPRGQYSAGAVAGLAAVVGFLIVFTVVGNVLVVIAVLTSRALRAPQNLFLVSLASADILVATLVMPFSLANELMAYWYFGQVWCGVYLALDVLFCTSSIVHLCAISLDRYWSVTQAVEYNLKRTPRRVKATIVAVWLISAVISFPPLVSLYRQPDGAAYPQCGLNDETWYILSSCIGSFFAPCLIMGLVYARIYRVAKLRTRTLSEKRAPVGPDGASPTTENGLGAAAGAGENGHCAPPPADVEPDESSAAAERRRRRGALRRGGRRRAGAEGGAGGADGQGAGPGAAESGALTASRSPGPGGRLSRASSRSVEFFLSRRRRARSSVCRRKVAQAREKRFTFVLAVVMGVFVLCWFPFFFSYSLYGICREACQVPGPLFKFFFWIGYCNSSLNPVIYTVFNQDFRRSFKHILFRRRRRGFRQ
T2 sequence (P18089 whole entry): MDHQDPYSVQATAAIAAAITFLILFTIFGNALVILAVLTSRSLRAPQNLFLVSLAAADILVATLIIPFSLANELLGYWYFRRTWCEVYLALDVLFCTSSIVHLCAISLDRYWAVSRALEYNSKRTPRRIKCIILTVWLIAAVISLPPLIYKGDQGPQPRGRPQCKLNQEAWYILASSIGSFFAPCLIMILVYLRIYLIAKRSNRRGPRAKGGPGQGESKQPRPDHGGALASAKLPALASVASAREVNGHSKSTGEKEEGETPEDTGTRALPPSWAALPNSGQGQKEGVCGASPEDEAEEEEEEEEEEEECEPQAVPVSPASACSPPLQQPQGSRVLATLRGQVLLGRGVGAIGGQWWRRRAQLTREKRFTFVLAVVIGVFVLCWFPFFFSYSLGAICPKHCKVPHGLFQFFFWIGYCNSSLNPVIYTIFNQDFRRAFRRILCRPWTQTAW

[7] = molecular target: 5-hydroxytryptamine receptor 2A (Homo sapiens, UniProt P28223); test: Inhibitory concentration against 5-hydroxytryptamine 2A receptor
Sequence of 5-hydroxytryptamine receptor 2A (P28223 whole entry): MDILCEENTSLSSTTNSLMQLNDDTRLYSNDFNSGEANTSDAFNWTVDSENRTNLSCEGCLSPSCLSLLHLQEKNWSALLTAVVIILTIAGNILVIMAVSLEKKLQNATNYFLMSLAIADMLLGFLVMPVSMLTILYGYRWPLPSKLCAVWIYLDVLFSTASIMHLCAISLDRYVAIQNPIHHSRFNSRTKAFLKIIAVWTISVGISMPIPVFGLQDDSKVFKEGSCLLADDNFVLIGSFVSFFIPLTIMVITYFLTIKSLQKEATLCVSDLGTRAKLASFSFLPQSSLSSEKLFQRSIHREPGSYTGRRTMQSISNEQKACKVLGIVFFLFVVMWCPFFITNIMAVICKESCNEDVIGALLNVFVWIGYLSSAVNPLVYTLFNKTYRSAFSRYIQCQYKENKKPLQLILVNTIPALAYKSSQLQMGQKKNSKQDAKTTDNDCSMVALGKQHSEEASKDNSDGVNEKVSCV

[8] = molecular target: T3, Muscarinic acetylcholine receptor M2 (Homo sapiens, UniProt P08172); test: Inhibitory concentration against muscarinic acetylcholine receptor M2
T3 sequence (P08172 whole entry): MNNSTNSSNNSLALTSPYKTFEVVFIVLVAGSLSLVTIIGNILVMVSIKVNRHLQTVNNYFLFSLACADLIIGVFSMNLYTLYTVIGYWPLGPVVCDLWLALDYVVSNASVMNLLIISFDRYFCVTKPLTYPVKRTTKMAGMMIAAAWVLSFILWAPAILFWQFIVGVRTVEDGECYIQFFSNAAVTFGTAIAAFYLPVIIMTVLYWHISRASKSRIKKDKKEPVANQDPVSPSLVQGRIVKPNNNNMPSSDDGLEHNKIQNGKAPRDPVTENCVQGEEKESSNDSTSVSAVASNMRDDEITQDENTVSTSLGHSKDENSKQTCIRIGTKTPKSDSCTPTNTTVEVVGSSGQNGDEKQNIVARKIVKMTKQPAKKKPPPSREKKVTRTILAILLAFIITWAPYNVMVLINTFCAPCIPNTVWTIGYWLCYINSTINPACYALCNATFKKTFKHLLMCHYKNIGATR

Histamine H2 receptor = Histamine H2 receptor (Homo sapiens, UniProt P25021); test: Inhibitory concentration against Histamine H2 receptor
Sequence of Histamine H2 receptor (P25021 whole entry): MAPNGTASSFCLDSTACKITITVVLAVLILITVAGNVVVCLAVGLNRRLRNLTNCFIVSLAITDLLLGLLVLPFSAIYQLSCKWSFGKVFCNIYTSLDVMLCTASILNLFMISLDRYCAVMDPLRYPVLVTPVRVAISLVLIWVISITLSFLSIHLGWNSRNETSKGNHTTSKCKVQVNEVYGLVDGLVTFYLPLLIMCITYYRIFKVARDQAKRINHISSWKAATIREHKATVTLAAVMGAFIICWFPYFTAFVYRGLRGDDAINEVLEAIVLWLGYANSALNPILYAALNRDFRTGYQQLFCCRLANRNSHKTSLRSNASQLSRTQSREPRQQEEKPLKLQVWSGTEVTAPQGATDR

[9] = molecular target: T4, Muscarinic acetylcholine receptor M1 (Homo sapiens, UniProt P11229); test: Inhibitory concentration against muscarinic acetylcholine receptor M1
T4 sequence (P11229 whole entry): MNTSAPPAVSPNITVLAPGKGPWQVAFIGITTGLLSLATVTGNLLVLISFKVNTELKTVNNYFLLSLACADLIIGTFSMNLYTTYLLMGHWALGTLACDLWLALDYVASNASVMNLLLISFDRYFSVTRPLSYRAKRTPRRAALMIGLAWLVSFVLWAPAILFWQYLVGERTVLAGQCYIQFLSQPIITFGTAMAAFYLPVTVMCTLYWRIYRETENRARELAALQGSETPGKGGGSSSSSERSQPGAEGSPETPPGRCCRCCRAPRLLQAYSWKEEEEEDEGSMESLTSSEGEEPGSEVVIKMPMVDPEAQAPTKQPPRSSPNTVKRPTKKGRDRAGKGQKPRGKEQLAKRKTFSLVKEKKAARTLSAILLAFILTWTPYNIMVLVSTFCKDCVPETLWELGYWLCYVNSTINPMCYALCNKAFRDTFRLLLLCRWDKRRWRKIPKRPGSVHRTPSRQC

[10] = molecular target: T1, 5-hydroxytryptamine receptor 2C; test: Inhibitory concentration against 5-hydroxytryptamine 2C receptor expressed in CHO-K1 cells using [3H]mesulergine; format: cell-based; summary of the method: as §1
[11] = molecular target: 5-hydroxytryptamine receptor 1B (Homo sapiens, UniProt P28222); test: Inhibitory concentration against 5-hydroxytryptamine 1B receptor
Sequence of 5-hydroxytryptamine receptor 1B (P28222 whole entry): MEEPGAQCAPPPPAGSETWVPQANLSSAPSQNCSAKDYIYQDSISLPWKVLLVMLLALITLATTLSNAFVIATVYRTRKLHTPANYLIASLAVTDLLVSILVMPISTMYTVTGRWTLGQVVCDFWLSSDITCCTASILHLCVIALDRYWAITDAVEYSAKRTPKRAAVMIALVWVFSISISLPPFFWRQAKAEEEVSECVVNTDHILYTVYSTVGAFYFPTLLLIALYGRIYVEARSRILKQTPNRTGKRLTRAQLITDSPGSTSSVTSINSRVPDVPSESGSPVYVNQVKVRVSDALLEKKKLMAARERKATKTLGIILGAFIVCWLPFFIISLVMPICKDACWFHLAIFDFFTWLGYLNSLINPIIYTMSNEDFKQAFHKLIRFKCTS

Histamine H1 receptor = Histamine H1 receptor (Homo sapiens, UniProt P35367); test: Inhibitory concentration against Histamine H1 receptor
Sequence of Histamine H1 receptor (P35367 whole entry): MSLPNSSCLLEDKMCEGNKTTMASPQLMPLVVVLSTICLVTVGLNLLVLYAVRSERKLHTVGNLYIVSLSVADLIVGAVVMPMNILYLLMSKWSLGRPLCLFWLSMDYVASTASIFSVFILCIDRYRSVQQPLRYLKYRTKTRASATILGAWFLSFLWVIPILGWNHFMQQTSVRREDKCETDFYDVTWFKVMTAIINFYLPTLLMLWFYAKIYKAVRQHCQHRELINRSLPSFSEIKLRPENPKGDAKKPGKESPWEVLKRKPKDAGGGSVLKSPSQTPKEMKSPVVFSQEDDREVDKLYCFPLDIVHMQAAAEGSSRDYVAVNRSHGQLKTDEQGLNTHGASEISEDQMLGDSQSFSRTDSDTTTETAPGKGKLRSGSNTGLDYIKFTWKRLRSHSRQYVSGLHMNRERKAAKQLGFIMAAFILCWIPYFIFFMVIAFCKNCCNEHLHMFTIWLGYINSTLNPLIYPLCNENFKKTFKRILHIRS

D(3) dopamine receptor = D(3) dopamine receptor (Homo sapiens, UniProt P35462); test: Inhibitory concentration against dopamine receptor D3
Sequence of D(3) dopamine receptor (P35462 whole entry): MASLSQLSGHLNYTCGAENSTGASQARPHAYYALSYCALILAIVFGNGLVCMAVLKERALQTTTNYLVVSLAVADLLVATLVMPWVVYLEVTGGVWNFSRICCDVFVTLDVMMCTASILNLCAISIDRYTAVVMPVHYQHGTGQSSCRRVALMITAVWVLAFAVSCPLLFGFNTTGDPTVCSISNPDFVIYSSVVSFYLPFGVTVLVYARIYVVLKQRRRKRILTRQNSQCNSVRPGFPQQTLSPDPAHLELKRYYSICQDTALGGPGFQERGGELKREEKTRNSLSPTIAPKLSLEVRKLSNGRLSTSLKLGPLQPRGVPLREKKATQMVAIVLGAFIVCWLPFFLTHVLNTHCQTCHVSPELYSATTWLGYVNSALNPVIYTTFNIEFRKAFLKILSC

IC50 [2]: 4.5 µM | solubility kinetic ([3]; PBS): 80 µM (≈ 36.9 µg/mL)
SMILES: Cc1cc(N(C)CCN(C)C)nc2ccc(NC(=O)COc3ccc(Cl)cc3Cl)cc12

IC50 [1]: 5.7 µM | IC50 [2]: 8.4 µM
SMILES: Cc1cc(NCCN(C)C)nc2ccc(NC(=O)/C=C/c3ccc(OC(F)(F)F)cc3)cc12

IC50 [1]: 4 µM | IC50 [2]: 7.1 µM
SMILES: Cc1cc(NCCCN(C)C)nc2ccc(NC(=O)COc3ccc(OC(F)(F)F)cc3)cc12

inhibition [4]: 52%
SMILES: CCOc1ccc(/C=C/C(=O)Nc2ccc3nc(N4CCN(C)CC4)cc(C)c3c2)cc1OC

IC50 (D(1A) dopamine receptor): 0.9 µM | IC50 [5]: 10 µM | IC50 [6]: 1.3 µM | IC50 [7]: 1.9 µM | IC50 [8]: 0.48 µM | IC50 (Histamine H2 receptor): 0.86 µM | IC50 [9]: 1.3 µM | IC50 [10]: 0.9 µM | IC50 [11]: 0.8 µM | IC50 (Histamine H1 receptor): > 10 µM | IC50 (D(3) dopamine receptor): 2.3 µM
SMILES: Cc1cc(N(C)CCN(C)C)nc2ccc(NC(=O)/C=C/c3ccc(OC(F)(F)F)cc3)cc12

solubility kinetic ([3]; PBS): 10 µM (≈ 4.46 µg/mL)
SMILES: Cc1cc(N2CCOCC2)nc2ccc(NC(=O)COc3ccc(Cl)cc3Cl)cc12

IC50 [1]: 4.7 µM | IC50 [2]: > 10 µM
SMILES: CCN1CCCC1CNc1cc(C)c2cc(NC(=O)COc3ccc(OC(F)(F)F)cc3)ccc2n1 (centres undefined)

More lines, now with the values behind:

SMILES: Cc1cc(N(C)CCO)nc2ccc(NC(=O)/C=C/c3ccc(OC(F)(F)F)cc3)cc12
IC50 [1]: > 10 µM | IC50 [2]: 6.4 µM

SMILES: Cc1cc(N2CCOCC2)nc2ccc(NC(=O)COc3ccc(OC(F)(F)F)cc3)cc12
IC50 [1]: > 10 µM | IC50 [2]: > 10 µM | solubility kinetic ([3]; PBS): 25 µM (≈ 11.5 µg/mL)

SMILES: COc1ccc(OC)c(/C=C/C(=O)Nc2ccc3nc(N4CCN(C)CC4)cc(C)c3c2)c1
inhibition [4]: 47%

SMILES: CCN1CCN(c2cc(C)c3cc(NC(=O)/C=C/c4ccccc4OC(C)C)ccc3n2)CC1
inhibition [4]: 41%

SMILES: Cc1cc(N2CCNCC2)nc2ccc(NC(=O)/C=C/c3ccc(OC(F)(F)F)cc3)cc12
IC50 [1]: 1.1 µM | IC50 [2]: > 10 µM | solubility kinetic ([3]; buffer): 25 µM (≈ 11.4 µg/mL)

SMILES: Cc1cc(N2CCC(N)CC2)nc2ccc(NC(=O)COc3ccc(OC(F)(F)F)cc3)cc12
IC50 [2]: 4.7 µM | solubility kinetic ([3]; PBS): 150 µM (≈ 71.2 µg/mL)

SMILES: Cc1cc(N2CCCNCC2)nc2ccc(NC(=O)/C=C/c3ccc(OC(F)(F)F)cc3)cc12
IC50 [1]: 1.6 µM
